According to the EternaBench riboswitch data:

Test system: MS2 coat protein
Test: apparent Kd, MS2 coat protein; higher = weaker binding; RNA-MaP array; FMN 200 µM where present
Outline: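 Two titrations, one without ligand and one with constant ligand, were run with SNAP-549-labelled MS2 coat protein from 0.7 or 1.5 nM, doubling to 3 µM. The targets were designs transcribed by stalled E. coli RNA polymerase on Illumina sequencing-chip clusters, in 100 mM Tris-HCl pH 7.5, 80 mM KCl, 4 mM MgCl2, BSA, DTT, yeast tRNA and Tween-20. The apparent Kd is the median of filtered per-cluster binding-curve fits, with green signal normalised to red-channel RNA signal and control-cluster median Fmax.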

[1] = designed as: OFF switch for flavin mononucleotide, no ligand
[2] = ligand present: flavin mononucleotide, designed as: OFF switch for flavin mononucleotide
[3] = designed as: ON switch for flavin mononucleotide, no ligand
[4] = ligand present: flavin mononucleotide, designed as: ON switch for flavin mononucleotide

UGGUGAAGUGUAGGAUAUGGAGGUGGGUUUUGGCCAGAAGGACAUGAGGAUCACCCAUGUGGUAGAGGGUUGGUGGUGGCCCGU
apparent Kd [1]: 16.7 nM | apparent Kd [2]: 15.2 nM

UGUAACCUAGGAUAUACAUGAGGAUCACCCAUGUAAUGUAGUAUAGUGUGUGUGAGGUGUAGAAGGAGGGAUGU
apparent Kd [1]: 79.5 nM | apparent Kd [2]: 125 nM

UGUAAUGCUAUUGCAGAGGUUUAGAAGGAUAUACAUCGACAUGACCGUACAUGAGGAUCACCCAUGUAGAAGGUCUAACUUCUU
apparent Kd [1]: 4.95 nM | apparent Kd [2]: 4.91 nM

UGUACGUGAGGAUAUGGACGUAUCGAAGACAAGCUACGAUACCAGAAGGUACAUGAGGAUCACCCAUGUGGUUC
apparent Kd [1]: 376 nM | apparent Kd [2]: 370 nM

UGUAUGGACAGAGGAUAUACAGAUAGGAUCUACUAUCAAACAAUCCUGACAUGAGGAUCACCCAUGUAGAAGGCUGUCCAUACU
apparent Kd [1]: 23.8 nM | apparent Kd [2]: 91.4 nM

UGUAUGGACAGAGGAUAUACCGAUAGGAUCUACUAUCGAACAAUCCUCACAUGAGGAUCACCCAUGUAGAAGGCUGUCCAUACU
apparent Kd [1]: 24.1 nM | apparent Kd [2]: 283 nM

UGUAUGGACAGAGGAUAUGCCGAUAGGAUCUACUAUCGAAGAAUCCUCACAUGAGGAUCACCCAUGUAGAAGGCUGUCCAUACU
apparent Kd [1]: 25.3 nM | apparent Kd [2]: 150 nM

UGUAUUAAUGGAGGAUAUCGAUAUCAAACAUGAGGAUCACCCAUGUUGAGGAUCACCCAUGUCCACGAGAAGGCUGGCGUACGU
apparent Kd [3]: 16.6 nM | apparent Kd [4]: 18.1 nM

UGUAUUAAUGGAGGAUAUCGAUAUCAAACAUGAGGAUCACCCAUGUUGAGGAUCACCCAUGUCCAUGAGAAGGCCGGCGUACUU
apparent Kd [3]: 34.4 nM | apparent Kd [4]: 32.8 nM

UGUCAUAAAUAGAAGGGUAGUUGGGUUUUACAUGAGGAUCACCCAUGUAUUAUAGGAUAUGUGUAAAGUUAUUAUUAAAGUAAA
apparent Kd [1]: 39.2 nM | apparent Kd [2]: 34.5 nM

UGUCGAAGCAGAGGAUAUUACAUGAGGAUCACCCAUGUAUGAACCAAUAGCUGGAAACAGCAAUGUAAGAAGGCUGCUCCGACA
apparent Kd [1]: 11.8 nM | apparent Kd [2]: 138 nM

UGUCGGACCAGAGGAUAUUACAUGAGGAUCACCCAUGUAUGAACCAAUAGCUGGAAACAGCAAUGUAAGAAGGCUGCUCCGACA
apparent Kd [1]: 9.74 nM | apparent Kd [2]: 105 nM

UGUCGGAGCAGAGGAUAUACAUGAGGAUCACCCAUGUAAAUGAAAGAUAAGCUGGAAACAGCAAUGUAGAAGGCUGCUCCGACA
apparent Kd [1]: 18.4 nM | apparent Kd [2]: 88 nM

UGUCGGAGCAGAGGAUAUACAUGAGGAUCACCCAUGUAAUAAAGUGAAGCCUGAAAACAGGCAAUGUAGAAGGCUGCUCCGACA
apparent Kd [1]: 11.5 nM | apparent Kd [2]: 85 nM

UGUCGGAGCAGAGGAUAUUACAUGAGGAUCACCCAUGUAUGAACCAAUAGCUCGAAACAGCAAUGUAAGAAGGCUGCUCCGACA
apparent Kd [1]: 6.38 nM | apparent Kd [2]: 69.9 nM

UGUCGGAGCAGAGGAUAUUACAUGAGGAUCACCCAUGUAUGAACCAAUAGCUGGAAACAGCAAUGUAAGAAGGCUGCUCCGAUA
apparent Kd [1]: 11.8 nM | apparent Kd [2]: 166 nM

UGUCGGAGCAGAGGAUAUUACAUGAGGAUCACCCAUGUAUGAACCAAUAGCUGGAAAUAGCAAUGUAAGAAGGCUGCUCCGACA
apparent Kd [1]: 15.8 nM | apparent Kd [2]: 168 nM

UGUCGGAGCAGAGGAUAUUACAUGAGGAUCACCCAUGUAUGAACCAAUGGCUGGAAACAGCAAUGUAAGAAGGCUGCUCCGACA
apparent Kd [1]: 9.69 nM | apparent Kd [2]: 64.5 nM

UGUCGGAGCAGAGGAUAUUACAUGAGGAUCACCCAUGUAUGAACCAAUUGCUGGAAACAGCAAUGUAAGAAGGCUGCUCCGACA
apparent Kd [1]: 5.04 nM | apparent Kd [2]: 9.44 nM

UGUCGGAGCAGAGGAUAUUACAUGAGGAUCACCCAUGUAUGAACCAUUAGCUGGAAACAGCAAUGUAAGAAGGCUGCUCCGACA
apparent Kd [1]: 5.37 nM | apparent Kd [2]: 10.4 nM

UGUCGGAGCAGAGGAUAUUACAUGAGGAUCACCCAUGUAUGAUCCAAUAGCUGGAAACAGCAAUGUAAGAAGGCUGCUCCGACA
apparent Kd [1]: 291 nM | apparent Kd [2]: 8.48 nM

UGUCUAUAUGAAGGAUAUCUAAGCAUAAACCGUAGAGAAGGUCAAUAGUACAUGAGGAUCACCCAUGUUGGGAUUGAUGGGUUU
apparent Kd [1]: 25.3 nM | apparent Kd [2]: 38.6 nM
